Only some compounds are listed: those with a hit (about 1.9% of all), similar ones and a draw of the others.
SR-BI DiI-HDL act: activators of SR-BI mediated DiI-HDL uptake, primary screen, ldlA[mSR-BI] CHO cells, DiI fluorescence. 3 h; 100 = double the neutral-control signal. activation, % at 12.5 µM. hit rate 0.096% among 320,000. AID 504775, 2011;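 active = mean replicate activation of at least 60% and every replicate at or above 60%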;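 also: 0% = median plate neutral-control signal and 100% = twice that signal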
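Test system: SR-BI-overexpressing, LDLR-lacking CHO cells; Also added: labelled HDL, 10 µg/mL; Measured by: bottom-read cell fluorescence after medium removal, ex 550/em 595 nm; Timing: 3 h uptake period with compound, 37 °C; Buffer or medium: F12, 0.5% BSA, 25 mM HEPES; Doses: single compound concentration, delivered by pin transfer.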
SR-BI HDL uptake: inhibitors of SR-BI mediated HDL lipid uptake, primary screen, ldlA[mSR-BI] cells, fluorescence, single point | ldlA[mSR-BI] CHO cells, DiI-HDL uptake fluorescence, 3 h | inhibition, % at 12.5 µM | hit rate 0.96% among 320,000;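 active = mean replicate inhibition of at least 70% and a set share of replicates each scoring 70 or more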;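 also: 0% = median of neutral control wells and 100% = median of positive control wells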
Target sequence (Q61009 whole entry, looked up): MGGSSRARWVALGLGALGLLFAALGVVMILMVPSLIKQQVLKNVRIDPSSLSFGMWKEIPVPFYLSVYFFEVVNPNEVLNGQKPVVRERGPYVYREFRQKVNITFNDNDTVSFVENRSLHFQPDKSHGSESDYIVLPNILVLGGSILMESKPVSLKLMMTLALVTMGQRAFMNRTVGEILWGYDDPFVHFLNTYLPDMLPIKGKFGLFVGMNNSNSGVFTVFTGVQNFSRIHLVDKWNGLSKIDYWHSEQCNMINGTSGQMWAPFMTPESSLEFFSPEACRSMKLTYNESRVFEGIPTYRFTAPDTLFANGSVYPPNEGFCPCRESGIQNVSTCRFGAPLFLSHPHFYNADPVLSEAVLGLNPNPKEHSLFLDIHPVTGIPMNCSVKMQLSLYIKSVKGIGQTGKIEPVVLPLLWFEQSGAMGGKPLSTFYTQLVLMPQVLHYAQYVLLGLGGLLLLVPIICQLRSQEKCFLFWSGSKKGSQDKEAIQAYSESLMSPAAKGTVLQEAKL
Rin1 Abl inh: inhibitors of Rin1-Abl protein binding, primary screen, biochemical, TR-FRET; inhibition, % at 7.35 µM; hit rate 0.4% among 360,000; AID 588664, 2011; in the data active = inhibition above about 5%, passing the limit was not always enough
GRK2 aptamer HTS: compounds blocking aptamer binding on GRK2 – biochemical, human GRK2, bead flow cytometry, HTS, primary screen. Beta-adrenergic receptor kinase 1 (Homo sapiens), P25098. FAM-aptamer displacement from GRK2. inhibition of aptamer binding, % at 10 µM. hit rate 0.59% among 330,000;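 active = inhibition of aptamer binding above 40%, roughly 3 SD of noise, on plates passing a quality check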;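 also: median bead fluorescence of bound FAM aptamer so fluorescent compounds give negative values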
* marks the source's active call; other numbers are inactive results; x = no result given.

SMILES	SR-BI DiI-HDL act	SR-BI HDL uptake	Rin1 Abl inh	GRK2 aptamer HTS
Cc1cccc(NC(=O)c2cc(-c3cc(C)cc(C)c3O)n[nH]2)c1	-72	72*	1	1
C#CCn1c(=NC(=O)c2cccs2)sc2cccc(OCC)c21	-39	39	-3	2
O=C(c1cccs1)N1C[C@@H](n2cc(C3CC3)nn2)[C@H](O)C[C@@H]1c1ccc(Cl)cc1	x	x	-4	x
N/C(CC(=O)Nc1cccc(C(F)(F)F)c1)=N/O	89*	-89	5	0
COc1cc(OC)c(NC(=O)c2cncn2-c2ccc(F)cc2)cc1Cl	-72	72*	-1	0
COc1ccc(CNC(=O)COC(=O)c2ccc(S(=O)(=O)N3CCCCC3)cc2)cc1	10	-10	4	2
CC(C)c1ccc(NC(=S)NCc2cccs2)cc1	6	-6	-2	0
O=C(CCCNC(=O)c1ccc(Cl)cc1)Nc1nccs1	1	-1	-2	0
Cc1nnc(N2CCC(C(=O)NC3CCC(C)CC3)CC2)c2nn(-c3ccc(Cl)cc3)c(C)c12 (centres undefined)	-88	88*	2	0
Cc1noc(C)c1COC(=O)c1cccnc1Cl	11	-11	-2	2
Cc1ccccc1Oc1ccc2c(c1)[C@@H]1C[C@H](N(C)C(=O)c3ccc(C#N)cc3)[C@H]([C@H](C)O)C(=O)N1CC2	15	-15	0	x
CCCC(=O)Nc1ccc(S(=O)(=O)Nc2cc(OC)ncn2)cc1	0	0	-1	x
Cc1oc(-c2ccc(Cl)cc2)nc1CN1CCC(C(=O)NCCCN2CCCC(C)C2)CC1 (centres undefined)	-1	1	-4	0
CCc1c(C(=O)Nc2cc(C)cc(C)c2)[nH]c(C)c1C(C)=O	-77	77*	-1	0
COc1cc(NC(=O)CN(C)S(=O)(=O)c2ccc3c(c2)CC(C)N3C(C)=O)cc(OC)c1 (centres undefined)	-21	21	0	3
Cc1c(-c2ccccc2)nc2ccccc2c1C(=O)Oc1ccc([N+](=O)[O-])cc1	-88	88*	1	2
CCCNC(=O)NC(=O)CSc1nncs1	22	-22	5	2
CC1CC2(CC(CN(C3CCCCC3)C3CCCCC3)OC2=O)C(=O)O1 (centres undefined)	x	x	2	x
Cc1nn2c(NC(C)C)c3c(nc2c1-c1ccccc1)CCC3	104*	-104	-3	2
O=C(COC(=O)COc1ccccc1)Nc1ccc(Br)cc1F	63*	-63	2	1
CCOc1ccc(NC(=O)CS(=O)CC(=O)NC2CCCc3ccccc32)cc1 (centres undefined)	-74	74*	7	0
Cc1occc1C(=O)N/N=C/c1c(O)ccc2ccccc12	-114	114*	-5	0
C=CCNc1ncnc2c1ncn2[C@H]1CN(CCOC)C[C@@H](CO)O1	x	x	0	x
CCc1ccc(NC(=O)CSc2nc3n[nH]c(C)c3c(=N)n2-c2cccc(OC)c2)cc1	123*	-123	2	0
Oc1ccccc1/C=N/Nc1nc2ccccc2o1	-93	93*	-3	2
SMILES	SR-BI DiI-HDL act	SR-BI HDL uptake	Rin1 Abl inh	GRK2 aptamer HTS
O=C(NNC(=O)c1ccccc1O)c1ccc(NS(=O)(=O)c2ccc(F)cc2)cc1	-87	87*	-1	0
COc1ccccc1/C=C/C(=O)Nc1cccc(S(=O)(=O)NC2=NCCCCC2)c1	-72	72*	-1	2
CC(=O)Nc1ccc(Oc2ccc([N+](=O)[O-])cc2Cl)cc1	18	-18	7	0
COc1ccc(N2CCN(C(=O)Cn3nnc(-c4ccccc4N)n3)CC2)cc1	-83	83*	-4	2
C/C(=N\Nc1ccc(C(=O)c2c(C)cc3ccccn23)cc1[N+](=O)[O-])c1ccc(O)cc1	x	x	-1	0
CC1(C)CC(=O)C=C(c2n[nH]nc2-c2ccccc2)C1	x	x	-1	x
CC12CCC(C(=O)N(CSC(=S)N/N=C\c3ccccc3O)C1=O)C2(C)C (centres undefined)	-104	104*	3	2
Cc1sc2ncnc(N/N=C/c3ccccc3O)c2c1C	-116	116*	0	0
COc1cc(N)c(Cl)cc1C(=O)OCC(=O)NC(=O)NCc1ccco1	-39	39	2	0
COC(=O)N/N=C/C1=CCC2CC1C2(C)C (centres undefined)	9	-9	-4	0
COc1ccc(CNC(=O)C2Cc3c(-c4ccccc4Oc4ccccc4)ccnc3O2)cc1OC (centres undefined)	x	x	-2	x
CCOC(=O)C1(C)CCN1C(=O)c1cccs1 (centres undefined)	x	x	0	x
CCN(CC)S(=O)(=O)c1ccc(NC(=O)c2ccc(NS(C)(=O)=O)cc2)cc1	-9	9	0	3
C=CCOc1c(Br)cc(/C=C2\SC(=Nc3ccccc3)NC2=O)cc1OC	-72	72*	-1	1
CC(C)c1ccc(CN2CCC2(C)C(=O)Nc2cccc(Oc3ccccc3)c2)cc1 (centres undefined)	x	x	-1	x
O=C(COC(=O)Cc1c(Cl)cccc1Cl)NCc1ccco1	19	-19	0	6
COc1cc(F)ccc1S(=O)(=O)N1CCN(C23CC4CC(CC(C4)C2)C3)CC1	-7	7	6	0
COc1cc(/C=N/NC(N)=S)ccc1OCC(=O)Nc1ccc(C)c(C)c1	-73	73*	-1	0
O=C(Nc1ccc(Cl)cc1)[C@@H]1[C@@H]2C(=O)N(c3ccc4ccccc4c3)C(=O)[C@@H]2[C@H]2C=CC=NN21	-76	76*	1	2
Cc1ccc(C(=O)Nc2ccccc2N2CCCC2)s1	-60	60	1	0
CC1(C)OCC(CNC(=O)c2[nH]c(C(F)(F)F)nc2-c2ccccc2)O1 (centres undefined)	x	x	3	x
COc1ccc(NC(=O)c2ccc(OC)c(S(=O)(=O)N3CCCCC3C)c2)cn1 (centres undefined)	-15	15	2	0
CC(C)CSc1nc(N)nc2c1ncn2C1OC(CO)C(O)C1O (centres undefined)	15	-15	1	x
Cc1ccc(-c2nnc(Oc3ccc(NC(=O)c4ccccc4)cc3)c3ccccc23)cc1	169*	-169	-4	3
Cc1ccccc1-n1ncc(C(C)NC(=O)c2ccco2)c1C (centres undefined)	9	-9	-2	0
SMILES	SR-BI DiI-HDL act	SR-BI HDL uptake	Rin1 Abl inh	GRK2 aptamer HTS
CCN(CC)S(=O)(=O)c1cccc(NC(=O)/C=C/c2ccc([N+](=O)[O-])cc2)c1	-76	76*	-2	6
CCCCc1ccc(N=N/C(C(=O)Nc2cc(OC)c(NC(C)=O)cc2OC)=C(/C)O)cc1	-87	87*	-2	1
O=C(CC1S/C(=N/N=C/c2cccs2)NC1=O)Nc1ccccc1F (centres undefined)	-80	80*	0	0
OCC[C@@H]1C[C@H](O)[C@@H](O)[C@@]2(OCc3cc(C(F)(F)F)ccc32)O1	x	x	-2	x
CC(C)(C)c1ccc(C(=O)NC(=S)Nc2nc3c(s2)CCCC3)cc1	-39	39	0	1
O=C(CSc1nnc(NC2CC2)s1)c1ccc[nH]1	-22	22	3	1
COc1ccc(C(OC(=O)c2ccco2)C(=O)NC2CCCC2)cc1OC (centres undefined)	14	-14	2	4

Assay outcomes: PubChem, several laboratories
